# ChEMBL document CHEMBL3632496, “Novel 2-Carbonylbenzo[b]thiophene 1,1-Dioxide Derivatives as Potent Inhibitors of STAT3 Signaling Pathway” (ACS Med Chem Lett, 2015)
# Calls of active or inactive are those of the source. No cut-off for these calls is given here.
# Experiments:
# MDA-MB-231 = test: Cytotoxicity against human MDA-MB-231 cells assessed as growth inhibition after 48 hrs by MTT assay; format: functional, cell-based; details: MDA-MB-231, 48 h
# DU-145 = test: Cytotoxicity against human DU145 cells assessed as growth inhibition after 48 hrs by MTT assay; format: functional, cell-based; details: DU-145, 48 h
# MCF7 = test: Cytotoxicity against human MCF7 cells assessed as growth inhibition after 48 hrs by MTT assay; format: functional, cell-based; details: MCF7, 48 h
# [1] = Cytotoxicity against human MDA-MB-435S cells assessed as growth inhibition after 48 hrs by MTT assay; format: functional, cell-based
# [2] = Cytotoxicity against human PANC1 cells assessed as growth inhibition after 48 hrs by MTT assay; format: functional, cell-based; details: PANC-1, 48 h
# A549 = test: Cytotoxicity against human A549 cells assessed as growth inhibition after 48 hrs by MTT assay; format: functional, cell-based; details: A549, 48 h
# SMMC-7721 = test: Cytotoxicity against human SMMC7721 cells assessed as growth inhibition after 48 hrs by MTT assay; format: functional, cell-based; details: SMMC-7721, 48 h
# [3] = Cytotoxicity against human HL-7702 cells assessed as growth inhibition after 48 hrs by MTT assay; format: cell-based; details: L02, 48 h
# [4] = molecular target: Signal transducer and activator of transcription 3 (Homo sapiens) (UniProt P40763); test: Inhibition of STAT3 phosphorylation at Y705 in human MDA-MB-231 cells after 12 hrs by Western blot analysis; format: cell-based
# Signal transducer and activator of transcription 3 (Homo sapiens), sequence (P40763 whole entry): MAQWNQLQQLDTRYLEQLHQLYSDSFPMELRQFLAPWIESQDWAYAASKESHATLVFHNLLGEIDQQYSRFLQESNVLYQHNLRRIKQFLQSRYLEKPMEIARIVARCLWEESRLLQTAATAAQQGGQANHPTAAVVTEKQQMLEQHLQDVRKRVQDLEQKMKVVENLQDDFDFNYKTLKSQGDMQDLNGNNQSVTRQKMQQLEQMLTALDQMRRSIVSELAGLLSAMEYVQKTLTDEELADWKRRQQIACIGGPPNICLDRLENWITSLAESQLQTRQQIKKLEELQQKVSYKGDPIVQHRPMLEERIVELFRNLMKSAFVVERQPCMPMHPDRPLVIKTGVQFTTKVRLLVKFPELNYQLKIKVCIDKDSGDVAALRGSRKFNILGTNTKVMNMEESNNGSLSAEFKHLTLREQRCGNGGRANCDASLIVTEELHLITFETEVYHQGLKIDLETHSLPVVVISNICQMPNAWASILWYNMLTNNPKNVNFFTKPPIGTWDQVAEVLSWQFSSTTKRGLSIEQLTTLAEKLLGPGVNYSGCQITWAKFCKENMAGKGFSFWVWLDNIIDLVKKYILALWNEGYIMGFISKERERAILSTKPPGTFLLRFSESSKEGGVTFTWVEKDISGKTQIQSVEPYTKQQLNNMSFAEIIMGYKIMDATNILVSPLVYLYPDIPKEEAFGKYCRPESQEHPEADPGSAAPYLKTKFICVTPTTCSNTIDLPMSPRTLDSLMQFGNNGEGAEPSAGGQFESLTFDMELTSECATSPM
# Summary of the method: (§1)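 Cells were exposed for 12 h. Whole-cell lysates were immunoblotted with a Y705-phospho-STAT3-specific antibody and for total STAT3.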
# [5] = molecular target: Signal transducer and activator of transcription 3 (Homo sapiens) (UniProt P40763); test: Inhibition of STAT3 phosphorylation at Y705 in human MCF7 cells after 12 hrs by Western blot analysis; format: cell-based; summary of the method: as §1
# [6] = molecular target: Signal transducer and activator of transcription 3 (Homo sapiens) (UniProt P40763); test: Inhibition of STAT3 phosphorylation at Y705 in human MDA-MB-435S cells after 12 hrs by Western blot analysis; format: cell-based; summary of the method: as §1
# [7] = molecular target: Signal transducer and activator of transcription 3 (Homo sapiens) (UniProt P40763); test: Inhibition of STAT3-mediated luciferase activity in human HeLa cells at 4 uM after 12 hrs by luminescence assay relative to control; format: cell-based
# Summary of the method: (§2)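 HeLa cells, which have constitutive STAT3, were transfected with a STAT3-dependent dual luciferase reporter. Reporter luminescence was measured after compound exposure. Values are mean ± SD of triplicate experiments and are compared with vehicle-treated control.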
# [8] = molecular target: Signal transducer and activator of transcription 3 (Homo sapiens) (UniProt P40763); test: Inhibition of IL-6-induced STAT3 phosphorylation in overnight starved human MCF7 cells at 2 to 6 uM preincubated for 2 hrs followed by IL-6 induction by Western blot analysis; format: cell-based
# Summary of the method: (§3)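 Cells were serum-starved overnight and pretreated with compound for 2 h. They were then stimulated with IL-6. Lysates were immunoblotted for phospho-STAT3.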
# [9] = molecular target: Serine/threonine-protein kinase mTOR (Homo sapiens) (UniProt P42345); test: Inhibition of mTOR phosphorylation in human MDA-MB-231 cells at 1 to 4 uM after 12 hrs by Western blot analysis; format: cell-based
# [10] = molecular target: Signal transducer and activator of transcription 3 (Homo sapiens) (UniProt P40763); test: Inhibition of IL-6-induced STAT3 phosphorylation in overnight starved human MDA-MB-231 cells preincubated for 2 hrs followed by IL-6 induction by Western blot analysis; format: cell-based; summary of the method: as §3
# [11] = molecular target: Mitogen-activated protein kinase; ERK1/ERK2 (Homo sapiens) (UniProt P27361+P28482); test: Inhibition of ERK1/2 phosphorylation in human MDA-MB-231 cells at 1 to 4 uM after 12 hrs by Western blot analysis; format: cell-based
# Mitogen-activated protein kinase; ERK1/ERK2 (Homo sapiens), sequence (P27361 whole entry, looked up): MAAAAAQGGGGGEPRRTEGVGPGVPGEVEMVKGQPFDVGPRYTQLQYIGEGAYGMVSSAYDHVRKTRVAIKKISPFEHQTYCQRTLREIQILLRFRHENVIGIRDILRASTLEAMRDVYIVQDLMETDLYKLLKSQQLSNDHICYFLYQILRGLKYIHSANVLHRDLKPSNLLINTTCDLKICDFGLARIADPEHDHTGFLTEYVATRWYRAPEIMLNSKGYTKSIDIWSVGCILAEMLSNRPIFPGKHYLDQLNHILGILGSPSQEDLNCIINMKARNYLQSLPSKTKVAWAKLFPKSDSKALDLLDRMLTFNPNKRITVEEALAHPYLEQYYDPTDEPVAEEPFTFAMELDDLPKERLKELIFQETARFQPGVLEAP
# Mitogen-activated protein kinase; ERK1/ERK2 (Homo sapiens), sequence (P28482 whole entry, looked up): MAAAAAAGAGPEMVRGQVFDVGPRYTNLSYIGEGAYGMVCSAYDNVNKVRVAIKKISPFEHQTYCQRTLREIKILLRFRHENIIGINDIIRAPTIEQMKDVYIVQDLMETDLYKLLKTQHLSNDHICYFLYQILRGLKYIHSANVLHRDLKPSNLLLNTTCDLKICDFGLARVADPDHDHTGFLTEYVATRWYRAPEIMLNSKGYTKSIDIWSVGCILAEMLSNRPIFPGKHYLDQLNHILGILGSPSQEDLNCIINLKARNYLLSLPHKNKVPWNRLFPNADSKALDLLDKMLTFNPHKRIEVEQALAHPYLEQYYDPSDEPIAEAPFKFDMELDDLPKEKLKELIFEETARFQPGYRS
# [12] = molecular target: Signal transducer and activator of transcription 3 (Homo sapiens) (UniProt P40763); test: Inhibition of STAT3-mediated luciferase activity in human HeLa cells at 2 uM after 12 hrs by luminescence assay relative to control; format: cell-based; summary of the method: as §2
# [13] = molecular target: Signal transducer and activator of transcription 3 (Homo sapiens) (UniProt P40763); test: Inhibition of STAT3-mediated luciferase activity in human HeLa cells after 12 hrs by luminescence assay; format: cell-based; summary of the method: as §2
# [14] = molecular target: Proto-oncogene tyrosine-protein kinase Src (Homo sapiens) (UniProt P12931); test: Inhibition of Src phosphorylation in human MDA-MB-231 cells at 1 to 4 uM after 12 hrs by Western blot analysis; format: cell-based
# Proto-oncogene tyrosine-protein kinase Src (Homo sapiens), sequence (P12931 2-536 limits assumed): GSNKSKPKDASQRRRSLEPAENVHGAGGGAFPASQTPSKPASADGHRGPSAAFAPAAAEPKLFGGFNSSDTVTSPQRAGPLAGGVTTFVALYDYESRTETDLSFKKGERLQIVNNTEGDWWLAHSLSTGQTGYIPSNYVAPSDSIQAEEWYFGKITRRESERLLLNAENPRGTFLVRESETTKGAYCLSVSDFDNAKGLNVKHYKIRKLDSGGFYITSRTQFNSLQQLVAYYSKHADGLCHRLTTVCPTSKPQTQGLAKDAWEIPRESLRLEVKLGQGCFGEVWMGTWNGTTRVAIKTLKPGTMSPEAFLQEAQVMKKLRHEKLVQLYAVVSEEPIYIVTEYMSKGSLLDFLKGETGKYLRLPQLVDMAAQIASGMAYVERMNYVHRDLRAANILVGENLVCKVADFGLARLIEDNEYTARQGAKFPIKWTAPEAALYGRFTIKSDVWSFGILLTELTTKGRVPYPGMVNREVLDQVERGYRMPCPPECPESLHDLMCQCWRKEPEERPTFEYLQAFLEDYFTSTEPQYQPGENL
Compound,IC50 (MDA-MB-231),IC50 (DU-145),IC50 (MCF7),IC50 [1],IC50 [2],IC50 (A549),further results
O=C(Nc1ccccc1)C1=Cc2ccc(Br)cc2S1(=O)=O,1840 nM,2660 nM,,,,,
CCN(CC)C(=O)C1=Cc2cc(Br)ccc2S1(=O)=O,1670 nM,1460 nM,890 nM,1540 nM,1940 nM,1580 nM,
CC(C)NC(=O)C1=Cc2cc(Br)ccc2S1(=O)=O,1090 nM,2170 nM,1240 nM,930 nM,5050 nM,2970 nM,IC50 (SMMC-7721): 2400 nM; IC50 [3]: 15000 nM
O=C(NC1CCCCC1)C1=Cc2cc(Br)ccc2S1(=O)=O,5730 nM,5730 nM,,,,,
CC(C)(C)NC(=O)C1=Cc2cc(Br)ccc2S1(=O)=O,1340 nM,1350 nM,1270 nM,820 nM,3340 nM,2850 nM,
CN(C(=O)C1=Cc2cc(Br)ccc2S1(=O)=O)c1ccccc1,880 nM,1260 nM,1130 nM,950 nM,4380 nM,2080 nM,
CC1CCCCN1C(=O)C1=Cc2cc(Br)ccc2S1(=O)=O (stereo unspecified),950 nM,980 nM,990 nM,980 nM,2140 nM,1300 nM,
O=C(Nc1ccccc1)C1=Cc2c(Br)cccc2S1(=O)=O,1740 nM,2640 nM,1730 nM,1390 nM,6670 nM,4090 nM,IC50 (SMMC-7721): 2400 nM; IC50 [3]: 15000 nM
O=C(Nc1cccc(Cl)c1)C1=Cc2c(Br)cccc2S1(=O)=O,2210 nM,3390 nM,,,,,
CC1CCCN(C(=O)C2=Cc3cc(Br)ccc3S2(=O)=O)C1 (stereo unspecified),1070 nM,1410 nM,1260 nM,1370 nM,2980 nM,1940 nM,
CCCCNC(=O)C1=Cc2cc(Br)ccc2S1(=O)=O,2310 nM,3860 nM,,,,,
O=C(Nc1ccccc1)C1=Cc2cc(Br)ccc2S1(=O)=O,1720 nM,2770 nM,,,,,
O=C(Nc1ccccc1)C1=Cc2cc([N+](=O)[O-])ccc2S1(=O)=O,3040 nM,5190 nM,,,,,
O=C(C1=Cc2cc(Br)ccc2S1(=O)=O)N1CCCC1,1270 nM,1540 nM,1380 nM,940 nM,3470 nM,3470 nM,
O=[N+]([O-])c1ccc2c(c1)S(=O)(=O)C=C2,1560 nM,2500 nM,2160 nM,1870 nM,2900 nM,2500 nM,inhibition [4]: Active; inhibition [5]: Active; inhibition [6]: Active; inhibition [7]: 36%
O=C(Nc1ccccc1)C1=Cc2cc(NC(=O)c3ccccc3)ccc2S1(=O)=O,3210 nM,6210 nM,,,,,
O=C(Nc1ccc2c(c1)C=C(C(=O)N1CCCCC1)S2(=O)=O)c1ccccc1,1680 nM,2070 nM,,,,,
Cc1ccc(OC(=O)C2=Cc3c(Br)cccc3S2(=O)=O)cc1,> 15000 nM,> 15000 nM,,,,,
O=C(C1=Cc2cc(Br)ccc2S1(=O)=O)N1CCOCC1,1040 nM,1910 nM,1050 nM,800 nM,3950 nM,2310 nM,
Cc1ccc(NC(=O)C2=Cc3c(Br)cccc3S2(=O)=O)cc1,2460 nM,3030 nM,,,,,
O=C(C1=Cc2cc(Br)ccc2S1(=O)=O)N1CCCCC1,,,,,,,inhibition [8]: Active; inhibition [9]: inactive; inhibition [4]: Dose-dependent effect; inhibition [10]: Dose-dependent effect; inhibition [11]: inactive; inhibition [5]: Dose-dependent effect; inhibition [12]: 14%; inhibition [6]: Dose-dependent effect; inhibition [7]: 48%; inhibition [13]: Dose-dependent effect; inhibition [14]: inactive
O=C(Nc1ccc(Cl)cc1)C1=Cc2c(Br)cccc2S1(=O)=O,3780 nM,6340 nM,,,,,
